Converted amounts (≈) assume the structure as drawn. The source made the active and inactive calls. The rule behind the calls is not given here.
Columns and labels:
Equine rhinovirus = experiment: Antiviral activity against Equine rhinovirus assessed as inhibition of virus-induced cytopathic effect at 33 degC after 48 hrs by two-fold dilution method
Human alphaherpesvirus 2 [1] = experiment: Antiviral activity against Herpes simplex virus 2 assessed as inhibition of virus-induced cytopathic effect at 37 degC after 72 hrs by two-fold dilution method; type: functional; details: for MIC: Human alphaherpesvirus 2, 72 h
Outline: (§1)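 Susceptible monolayers in stationary tubes were infected with 100 tissue culture infective doses and allowed to adsorb for 1 h. Compound was then added in M-199 with 5% inactivated fetal calf serum at 50–0.3 μg/mL in twofold dilutions, four tubes per dilution. Tubes were held at 37 °C and CPE was scored at 48 and 72 h. MIC is the lowest nontoxic level giving complete CPE inhibition, with toxicity read from uninfected parallel tubes.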

Human alphaherpesvirus 1 [2] = experiment: Antiviral activity against Herpes simplex virus 1 Sheely assessed as inhibition of virus-induced cytopathic effect at 37 degC after 72 hrs by two-fold dilution method; type: functional; details: Human alphaherpesvirus 1, Sheely
Outline: as §1

Human alphaherpesvirus 2 [3] = experiment: Antiviral activity against Herpes simplex virus 2 Curtis assessed as inhibition of virus-induced cytopathic effect at 37 degC after 72 hrs by two-fold dilution method; type: functional; details: Human alphaherpesvirus 2, Curtis
Outline: as §1

[4] = test system: Respiratory syncytial virus; experiment: Antiviral activity against Respiratory syncytial virus assessed as inhibition of virus-induced cytopathic effect at 37 degC after 72 hrs by two-fold dilution method; type: functional; details: human respiratory syncytial virus
Outline: as §1

Influenza A virus [5] = experiment: Antiviral activity against Influenza A2 virus Jap 170 infected in ferret trachea assessed as reduction in viral yield at 200 ug/ml after 3 days followed by compound-washout measured after 24 hrs by chick embryo-based hemagglutination titration method relative to control; type: functional; set-up: scale not given: the % may be the effect or the level left
Influenza A virus [6] = experiment: Antiviral activity against Influenza A2 virus Jap 170 infected in ferret trachea assessed as reduction in viral yield at 100 ug/ml after 3 days followed by compound-washout measured after 24 hrs by chick embryo-based hemagglutination titration method relative to control; type: functional; set-up: scale not given: the % may be the effect or the level left
Human alphaherpesvirus 1 [7] = experiment: Antiviral activity against Herpes simplex virus 1 assessed as inhibition of virus-induced cytopathic effect at 37 degC after 72 hrs by two-fold dilution method; type: functional; details: Human alphaherpesvirus 1, 72 h
Outline: as §1

[8] = test system: unidentified influenza virus; experiment: Antiviral activity against Parainfluenza virus assessed as inhibition of virus-induced cytopathic effect at 37 degC after 72 hrs by two-fold dilution method; type: functional
Outline: as §1

rhinovirus A2 = experiment: Antiviral activity against Human rhinovirus 2 assessed as inhibition of virus-induced cytopathic effect at 37 degC after 72 hrs by two-fold dilution method; type: functional; details: Rhinovirus A
rhinovirus B14 = experiment: Antiviral activity against Human rhinovirus 14 assessed as inhibition of virus-induced cytopathic effect at 37 degC after 72 hrs by two-fold dilution method; type: functional; details: Rhinovirus B
[9] = Antiviral activity against Human rhinovirus 17 assessed as inhibition of virus-induced cytopathic effect at 37 degC after 72 hrs by two-fold dilution method; type: functional, Human rhinovirus B17; details: Rhinovirus B

Compound | MIC (Equine rhinovirus) [µg/mL] | other results
CCC(=O)C(CCCCCCCCCCc1ccc(O)cc1)C(=O)CC | 12 (≈ 33.3 µM) | MIC (Human alphaherpesvirus 2 [1]): 12 µg/mL (≈ 33.3 µM)
Nc1ncnc2c1ncn2[C@@H]1O[C@H](CO)[C@@H](O)[C@@H]1O [VIDARABINE] |  | MIC (Human alphaherpesvirus 1 [2]): 12 µg/mL (≈ 44.9 µM); MIC (Human alphaherpesvirus 2 [3]): 12 µg/mL (≈ 44.9 µM)
CCC(=O)C(CCC(CC)CCCc1ccc2c(c1)OCO2)C(=O)CC (centres undefined) | 3 (≈ 8.32 µM) | 
CCOC(=O)C(CC/C(=C/CCc1ccc2c(c1)OCO2)CC)C(C)=O (centres undefined) | 6 (≈ 16.6 µM) | 
CCC(=O)C(CCCCCCc1ccc(OC(=O)c2ccc(C)cc2)cc1)C(=O)CC | 12 (≈ 28.4 µM) | 
CCC(=O)C(CC/C=C/CCc1ccc(NC(C)=O)cc1)C(=O)CC | 12 (≈ 34.9 µM) | 
CCC(=O)C(CC/C(C)=C/CCc1ccc2c(c1)OCO2)C(=O)CC | 3 (≈ 8.71 µM) | 
CCC(=O)C(CC/C=C/CCc1ccc(OCc2ccccc2)cc1)C(=O)CC | 3 (≈ 7.64 µM) | 
CCC(=O)C(CCCCCCc1ccccc1OC)C(=O)CC | 12 (≈ 37.7 µM) | 
CCC(=O)C(CCCCCCc1ccc(Cl)cc1O)C(=O)CC | 0.7 (≈ 2.07 µM) | 
CC/C(=C\CCc1ccc2c(c1)OCO2)CCC(C(C)=O)C(C)=O | 6 (≈ 18.2 µM) | 
CCC(=O)C(CCCCCc1ccc(O)cc1)C(=O)CC | 12 (≈ 41.3 µM) | MIC (Human alphaherpesvirus 2 [1]): 12 µg/mL (≈ 41.3 µM)
CCC(=O)C(CC/C=C/CCc1cc(OC)c(OCc2ccccc2)c(OC)c1)C(=O)CC | 6 (≈ 13.3 µM) | 
CCC(=O)C(CC/C(=C/CCc1ccc2c(c1)OCO2)CC)C(=O)CC | 6 (≈ 16.7 µM) | 
CCC(=O)C(CC/C(=C/CCc1ccc2c(c1)OCO2)CC)C(C)=O (centres undefined) | 12 (≈ 34.8 µM) | 
CCC(=O)C(CCCCCCc1ccc(Cl)cc1)C(=O)CC | 1.5 (≈ 4.65 µM) | 
CCC(=O)C(CC/C(=C/CCc1ccc(C(=O)OC)cc1)CC)C(=O)CC | 25 (≈ 67.1 µM) | 
CCC(=O)C(CCCCCCc1ccc(OC(=O)c2cc(OC)c(OC)c(OC)c2)cc1)C(=O)CC | 6 (≈ 12 µM) | 
CCC(=O)C(CCCCCCCCc1ccc(O)cc1)C(=O)CC | 3 (≈ 9.02 µM) | MIC (Human alphaherpesvirus 2 [1]): 3 µg/mL (≈ 9.02 µM)
CCC(=O)C(CCCCCCc1ccc(O)c(O)c1)C(=O)CC | 1.5 (≈ 4.68 µM) | 
CCC(=O)C(CCCCCCc1ccc(OC(=O)c2ccccc2C)cc1)C(=O)CC | 6 (≈ 14.2 µM) | 
CCC(=O)C(CCCCCCc1ccccc1)C(=O)CC | 6 (≈ 20.8 µM) | 
CCC(=O)C(CCCCCCc1ccccc1O)C(=O)CC | 6 (≈ 19.7 µM) | 

Compound | MIC (Equine rhinovirus) [µg/mL] | other results
CCC(=O)C(CCCCCCc1ccc(OC(C)=O)cc1)C(=O)CC | 6 (≈ 17.3 µM) | 
CCC(=O)C(CCCCCCc1ccc(Cl)cc1Cl)C(=O)CC | 3 (≈ 8.4 µM) | 
CCC(=O)C(CC/C=C/CCc1ccc2c(c1)OCO2)C(=O)CC | 3 (≈ 9.08 µM) | 
Nc1ccn([C@@H]2O[C@H](CO)[C@@H](O)[C@@H]2O)c(=O)n1 [CYTARABINE] |  | MIC (Human alphaherpesvirus 1 [2]): < 3 µg/mL; MIC (Human alphaherpesvirus 2 [3]): < 3 µg/mL
CCCC(=O)C(CC/C(=C/CCc1ccc2c(c1)OCO2)CC)C(=O)OCC (centres undefined) | 12 (≈ 30.9 µM) | 
CC/C(=C\CCc1ccc2c(c1)OCO2)CCC1CCCC1=O (centres undefined) | 6 (≈ 19.1 µM) | 
O=c1[nH]c(=O)n([C@H]2C[C@H](O)[C@@H](CO)O2)cc1I [IDOXURIDINE] |  | MIC (Human alphaherpesvirus 1 [2]): 6 µg/mL (≈ 16.9 µM); MIC (Human alphaherpesvirus 2 [3]): 6 µg/mL (≈ 16.9 µM)
CCC(=O)C(CC/C=C/CCc1ccc(OC(F)(F)F)cc1)C(=O)CC | 6 (≈ 16.2 µM) | 
CCC(=O)C(CCCCCCc1ccc(OC(F)(F)F)cc1)C(=O)CC | 6 (≈ 16.1 µM) | 
CCC(=O)C(CCCCCCc1cccc(O)c1)C(=O)CC | 6 (≈ 19.7 µM) | 
CCC(=O)C(CCCCCCc1ccc(OC(=O)c2cccc(OC)c2)cc1)C(=O)CC | 3 (≈ 6.84 µM) | 
CCC(=O)C(CCCCCCc1ccc(O)cc1)C(=O)CC | 3 (≈ 9.85 µM) | MIC [4]: 6 µg/mL (≈ 19.7 µM); Activity (Influenza A virus [5]): 99.9%; Activity (Influenza A virus [6]): 94%; MIC (Human alphaherpesvirus 1 [2]): 12 µg/mL (≈ 39.4 µM); MIC (Human alphaherpesvirus 1 [7]): 12 µg/mL (≈ 39.4 µM); MIC [8]: 3 µg/mL (≈ 9.85 µM); MIC (rhinovirus A2): 3 µg/mL (≈ 9.85 µM); MIC (rhinovirus B14): 6 µg/mL (≈ 19.7 µM); MIC (Human alphaherpesvirus 2 [3]): 12 µg/mL (≈ 39.4 µM); MIC [9]: 6 µg/mL (≈ 19.7 µM); MIC (Human alphaherpesvirus 2 [1]): 12 µg/mL (≈ 39.4 µM)
CCC(=O)C(CCCCc1ccc(O)cc1)C(=O)CC | 6 (≈ 21.7 µM) | MIC (Human alphaherpesvirus 2 [1]): 12 µg/mL (≈ 43.4 µM)
CCC(=O)C(CCCCCCc1ccc(C)cc1)C(=O)CC | 6 (≈ 19.8 µM) | 
CCC(=O)C(CCCCCCCc1ccc(O)cc1)C(=O)CC | 6 (≈ 18.8 µM) | MIC (Human alphaherpesvirus 2 [1]): 6 µg/mL (≈ 18.8 µM)
CCC(=O)C(CCCCCCc1ccc(Cl)cc1OC)C(=O)CC | 3 (≈ 8.5 µM) | 
CCC(=O)C(CCCCCCCCCc1ccc(O)cc1)C(=O)CC |  | MIC (Human alphaherpesvirus 2 [1]): 6 µg/mL (≈ 17.3 µM)
CCC(=O)C(CCCCCCc1ccc(OC)cc1)C(=O)CC | 3 (≈ 9.42 µM) | 
CCC(=O)C(CCCCCCc1ccc2c(c1)OCO2)C(=O)CC | 6 (≈ 18 µM) | 
CCC(=O)C(CC/C(=C/C=C/c1ccc2c(c1)OCO2)CC)C(=O)CC | 6 (≈ 16.8 µM) | 
CCC(=O)C(CCCCCCc1ccc(OC(=O)c2cccc(C)c2)cc1)C(=O)CC | 3 (≈ 7.1 µM) | 
CCC(=O)C(CCCc1ccc(O)cc1)C(=O)CC |  | inhibition (Human alphaherpesvirus 2 [1]): inactive

Source: ChEMBL document CHEMBL3272294, “Antiviral activity of some beta-diketones. 1. Aryl alkyl diketones. In vitro activity against both RNA and DNA viruses” (1977)
